Calls of active or inactive are those of the source. The rule behind the calls is not given here. Numbered stars: 1 amine (or outer) side, 2 acyl side, 3 side chain; on linkers, the order of the positions; unused ones are H or OH. Bridge positions count the residues as written; N and C are the ends. Square brackets hold non-standard residues; d marks the D form. Peptide text beside a SMILES is read from it. I, II: the chains in the order shown. Dmt = Cc1cc(O)cc(C)c1C[C@H](N)C(=O)O; Ethylenediamine = C(CN[*:2])N[*:1]; Tic = O=C(O)[C@@H]1Cc2ccccc2CN1
Assays:
[1] = biological target: Mu-type opioid receptor (Cavia porcellus, UniProt P97266); assay: Antagonist activity at mu opioid receptor in guinea pig ileum; type: functional, tissue-based
Mu-type opioid receptor (Cavia porcellus, UniProt P97266), sequence (P97266 whole entry): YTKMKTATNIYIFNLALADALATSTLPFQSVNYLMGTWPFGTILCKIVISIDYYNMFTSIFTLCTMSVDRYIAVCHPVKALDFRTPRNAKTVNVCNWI

[2] = biological target: Delta-type opioid receptor (Mus musculus, UniProt P32300); assay: Antagonist activity at delta opioid receptor in mouse vas deferens; type: functional, tissue-based
Delta-type opioid receptor (Mus musculus, UniProt P32300), sequence (P32300 whole entry): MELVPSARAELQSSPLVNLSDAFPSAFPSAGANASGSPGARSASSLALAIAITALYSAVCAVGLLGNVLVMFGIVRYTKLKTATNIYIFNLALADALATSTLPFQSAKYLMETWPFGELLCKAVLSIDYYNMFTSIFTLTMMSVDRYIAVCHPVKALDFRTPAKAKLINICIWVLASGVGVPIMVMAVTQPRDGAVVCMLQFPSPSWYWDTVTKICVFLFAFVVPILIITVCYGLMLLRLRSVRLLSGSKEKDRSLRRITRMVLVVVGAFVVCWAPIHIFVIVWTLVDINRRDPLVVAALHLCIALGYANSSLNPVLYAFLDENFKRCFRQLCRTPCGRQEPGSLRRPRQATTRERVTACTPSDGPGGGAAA

[3] = biological target: Delta-type opioid receptor (Rattus norvegicus, UniProt P33533); assay: Displacement of [3H]deltorphin 2 from delta opioid receptor in rat brain membranes; type: cell membranes
Delta-type opioid receptor (Rattus norvegicus, UniProt P33533), sequence (P33533 whole entry): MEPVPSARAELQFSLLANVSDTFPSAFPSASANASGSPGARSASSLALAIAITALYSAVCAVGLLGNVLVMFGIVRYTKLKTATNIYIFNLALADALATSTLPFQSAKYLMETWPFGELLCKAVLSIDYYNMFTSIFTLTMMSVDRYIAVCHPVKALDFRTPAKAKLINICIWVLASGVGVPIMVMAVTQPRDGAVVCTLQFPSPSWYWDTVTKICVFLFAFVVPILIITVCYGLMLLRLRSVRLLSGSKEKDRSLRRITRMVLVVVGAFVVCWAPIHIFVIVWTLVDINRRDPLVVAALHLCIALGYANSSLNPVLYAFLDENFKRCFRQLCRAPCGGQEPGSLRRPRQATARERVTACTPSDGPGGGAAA
How it was run: (§1)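 Equilibrium competition binding on P2 membrane preparation of rat brain; mu sites labelled with [3H]DAMGO, delta sites with [3H]deltorphin II. Five to eight graded peptide doses, duplicate wells; Ki via Cheng-Prusoff. Mean ± SEM from three to six independent assays using different synaptosomal preparations.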

[4] = biological target: Mu-type opioid receptor (Rattus norvegicus, UniProt P33535); assay: Displacement of [3H]DAMGO from mu opioid receptor in rat brain membranes; type: cell membranes; how it was run: as §1
Mu-type opioid receptor (Rattus norvegicus, UniProt P33535), sequence (P33535 whole entry): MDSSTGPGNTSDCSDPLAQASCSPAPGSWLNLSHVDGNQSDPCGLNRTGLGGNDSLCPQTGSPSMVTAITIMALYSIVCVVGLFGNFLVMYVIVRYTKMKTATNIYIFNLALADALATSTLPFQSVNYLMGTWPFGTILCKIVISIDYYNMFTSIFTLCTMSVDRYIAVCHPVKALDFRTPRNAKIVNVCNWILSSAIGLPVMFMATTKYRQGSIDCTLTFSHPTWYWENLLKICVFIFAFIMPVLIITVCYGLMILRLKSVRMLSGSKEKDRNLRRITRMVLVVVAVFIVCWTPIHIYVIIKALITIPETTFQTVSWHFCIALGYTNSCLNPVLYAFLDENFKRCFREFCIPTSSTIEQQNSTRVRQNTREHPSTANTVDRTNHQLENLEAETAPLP

[5] = organism: Rattus norvegicus; assay: Selectivity ratio of Ki for rat mu opioid receptor to Ki for rat delta opioid receptor
[6] = biological target: Mu-type opioid receptor (Homo sapiens) (UniProt P35372); assay: Antagonist activity at mu opioid receptor in human SK-N-SH cells assessed as inhibition of loperamide-stimulated [35S]-GTPgammaS binding after 60 mins by liquid scintillation counting; type: functional, cell-based
Mu-type opioid receptor (Homo sapiens), sequence (P35372 whole entry): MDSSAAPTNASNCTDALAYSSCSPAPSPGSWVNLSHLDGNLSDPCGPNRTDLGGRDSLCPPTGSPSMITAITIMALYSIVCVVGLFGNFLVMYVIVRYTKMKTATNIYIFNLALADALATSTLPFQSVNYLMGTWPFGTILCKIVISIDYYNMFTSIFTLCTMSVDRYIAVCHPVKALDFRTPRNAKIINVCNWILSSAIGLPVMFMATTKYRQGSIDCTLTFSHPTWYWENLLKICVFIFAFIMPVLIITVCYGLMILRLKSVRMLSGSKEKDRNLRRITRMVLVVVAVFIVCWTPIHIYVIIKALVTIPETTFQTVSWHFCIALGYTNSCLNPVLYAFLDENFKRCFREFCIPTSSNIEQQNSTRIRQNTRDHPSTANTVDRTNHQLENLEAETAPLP
How it was run: (§2)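 [35S]GTPγS binding in cell membranes: delta antagonism measured against deltorphin C-stimulated binding in NG108-15 membranes, mu antagonism against loperamide-stimulated binding in SK-N-SH membranes; antagonism expressed as pA2 from rightward shift of agonist dose-response curves.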

[7] = biological target: Delta-type opioid receptor (Rattus norvegicus) (UniProt P33533); assay: Antagonist activity at delta opioid receptor in rat NG108-15 cells assessed as inhibition of deltorphin C-stimulated [35S]-GTPgammaS binding after 60 mins by scintillation counting; type: functional, cell-based; how it was run: as §2
Delta-type opioid receptor (Rattus norvegicus), sequence (P33533 whole entry): as the sequence (P33533 whole entry) above

[8] = organism: Rattus norvegicus; assay: Selectivity ratio of Ki for rat delta opioid receptor to Ki for rat mu opioid receptor

| SMILES | IC50 [1] [µM] | IC50 [2] [µM] | Ki [3] [nM] | Ki [4] [nM] | Ratio Ki [5] | pA2 [6] | pA2 [7] | Ratio Ki [8] |
| --- | --- | --- | --- | --- | --- | --- | --- | --- |
| Cc1cc(O)cc(C)c1C[C@H](N)C(=O)N[C@H]1Cc2ccccc2CN(CC(=O)NCCN(CCNC(=O)CN2Cc3ccccc3C[C@H](NC(=O)[C@@H](N)Cc3c(C)cc(O)cc3C)C2=O)CCNC(=O)CN2Cc3ccccc3C[C@H](NC(=O)[C@@H](N)Cc3c(C)cc(O)cc3C)C2=O)C1=O | > 10 | > 10 | 196 | 8.06 | – | – | – | – |
| Cc1cc(O)cc(C)c1C[C@@H](C(=O)N[C@H]1Cc2c([nH]c3ccccc23)CN(CC(=O)NCCNC(=O)CN2Cc3[nH]c4ccccc4c3C[C@H](NC(=O)[C@H](Cc3c(C)cc(O)cc3C)N(C)C)C2=O)C1=O)N(C)C | – | – | 101 | 344 | 3.4 | inactive | inactive | – |
| Cc1cc(O)cc(C)c1C[C@H](N)C(=O)N[C@@H]1Cc2c([nH]c3ccccc23)CN(CC(=O)NCc2ccc(CNC(=O)CN3Cc4[nH]c5ccccc5c4C[C@@H](NC(=O)[C@@H](N)Cc4c(C)cc(O)cc4C)C3=O)cc2)C1=O | – | – | 361 | 177 | – | inactive | inactive | 2 |
| Cc1cc(O)cc(C)c1C[C@H](N)C(=O)N1Cc2ccccc2C[C@H]1C(=O)NCCNC(=O)[C@@H]1Cc2ccccc2CN1C(=O)[C@@H](N)Cc1c(C)cc(O)cc1C (I: H-[Dmt]-[Tic] / II: H-[Dmt]-[Tic]; linker I:C-II:C via Ethylenediamine) | > 10 | > 10 | 0.96 | 10.2 | – | – | – | – |
| Cc1cc(O)cc(C)c1C[C@H](N)C(=O)N[C@@H]1Cc2c([nH]c3ccccc23)CN(CC(=O)NCCNC(=O)CN2Cc3[nH]c4ccccc4c3C[C@@H](NC(=O)[C@@H](N)Cc3c(C)cc(O)cc3C)C2=O)C1=O | – | – | 211 | 139 | – | inactive | inactive | 1.5 |
| Cc1cc(O)cc(C)c1C[C@H](N)C(=O)N1Cc2ccccc2C[C@H]1C(=O)NCC/C=C/CCNC(=O)[C@@H]1Cc2ccccc2CN1C(=O)[C@@H](N)Cc1c(C)cc(O)cc1C | – | – | – | 1.5 | – | – | – | – |
| Cc1cc(O)cc(C)c1C[C@H](N)C(=O)N1Cc2ccccc2C[C@H]1C(=O)O (H-[Dmt]-[Tic]-OH) | – | – | – | 3.32 | – | – | – | – |
| Cc1cc(O)cc(C)c1C[C@H](N)C(=O)N[C@H]1Cc2ccccc2CN(CC(=O)NCCNC(=O)CN2Cc3ccccc3C[C@H](NC(=O)[C@@H](N)Cc3c(C)cc(O)cc3C)C2=O)C1=O | > 10 | – | 154 | 16.1 | – | – | – | – |
| Cc1cc(O)cc(C)c1C[C@H](N)C(=O)N1Cc2ccccc2C[C@H]1C(=O)NCCN(CCNC(=O)[C@@H]1Cc2ccccc2CN1C(=O)[C@@H](N)Cc1c(C)cc(O)cc1C)CCNC(=O)[C@@H]1Cc2ccccc2CN1C(=O)[C@@H](N)Cc1c(C)cc(O)cc1C | > 10 | > 10 | 3.75 | 7.78 | – | – | – | – |
